Reference: ChEMBL document CHEMBL2163267, “Novel N-linked aminopiperidine inhibitors of bacterial topoisomerase type II with reduced pK(a): antibacterial agents with an improved safety profile” (J Med Chem, 2012)
≈ marks a conversion by molar mass, not a printed value.

How the values were obtained:
[1] = tested on: Cavia porcellus; experiment: Cardiotoxicity in iv dosed guinea pig assessed as MAPD90 prolongation at 16 uM free plasma concentration; type: toxicity, organism-based; details: in vivo
In short: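 Male guinea pigs anaesthetized with Nembutal, tracheotomized and mechanically ventilated. Compound given iv in two 17 min infusion periods with cardiac pacing. Monophasic action potential recorded continuously and MAPD90 taken. Blood drawn at each dose level for plasma concentration. Vehicle controls run in separate cohorts; n = 6.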

[2] = AUC in Beagle dog at 3 mg/kg, iv administered as bolus dose; type: ADME, organism-based, Canis lupus familiaris; set-up: dose 3 mg/kg, route intravenous; details: plasma
[3] = Clearance in Beagle dog at 3 mg/kg, iv administered as bolus dose and 10 mg/kg, po; type: ADME, organism-based, Canis lupus familiaris; details: in vivo
[4] = biological target: T1, Voltage-gated inwardly rectifying potassium channel KCNH2 (Homo sapiens, UniProt Q12809); experiment: Displacement of [3H]-astemizole from human ERG expressed in HEK293 cells after 60 mins by liquid scintillation counter; type: cell-based
[5] = tested on: Pseudomonas aeruginosa; experiment: Antibacterial activity against Pseudomonas aeruginosa PAO1 after 18 to 24 hrs by CLSI broth microdilution method; type: functional
[6] = Oral bioavailability in Wistar Han rat at 10 mg/kg; type: ADME, organism-based; details: in vivo
In short: (§1)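 Bioavailability from a 10 mg/kg oral dose, by gavage in rats (groups of three) or orally in male beagle dogs (n = 3). Plasma sampled serially over time (dogs 0 to 24 h). Levels measured by LC-MS/MS and referenced to iv dosing. Parameters from non-compartmental analysis.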

[7] = Dissociation constant, pKa of the compound by pH metric assay; type: physicochemical
In short: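 pH-metric titration on an automated titrator, run in triplicate. Accuracy about 0.02 log units.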

[8] = Inhibition of Escherichia coli DNA topoisomerase 4 subunit ParC/DNA topoisomerase 4 subunit ParE ATPase activity after 24 hrs by malachite green staining-based colorimetric assay
[9] = AUC in Wistar Han rat at 3 mg/kg, iv administered as bolus dose; type: ADME, organism-based; set-up: dose 3 mg/kg, route intravenous; details: plasma
In short: (§2)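 Single iv dose (3 mg/kg bolus, or 10 mg/kg infusion, per line). Rats in groups of three, bolus via cannulated jugular vein. Male beagle dogs (n = 3), iv as 15 min infusion, sampled 0 to 24 h. Serial whole-blood samples taken at time intervals. Plasma levels measured by LC-MS/MS. Parameters estimated by non-compartmental analysis.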

[10] = Half life in Beagle dog at 3 mg/kg, iv administered as bolus dose and 10 mg/kg, po; type: ADME, organism-based, Canis lupus familiaris; details: in vivo
[11] = Volume of distribution in Beagle dog at 3 mg/kg, iv administered as bolus dose and 10 mg/kg, po; type: ADME, organism-based, Canis lupus familiaris; details: in vivo
[12] = Intrinsic clearance in Beagle dog hepatocytes measured per 10^6 cells; type: ADME, cell-based, Canis lupus familiaris, Hepatocyte; details: read-out: CLH
[13] = Half life in Wistar Han rat at 3 mg/kg, iv administered as bolus dose and 10 mg/kg, po; type: ADME, organism-based; details: in vivo; in short: as §2
[14] = Volume of distribution in Wistar Han rat at 3 mg/kg, iv administered as bolus dose and 10 mg/kg, po; type: ADME, organism-based; details: in vivo; in short: as §2
[15] = Clearance in Wistar Han rat at 3 mg/kg, iv administered as bolus dose and 10 mg/kg, po; type: ADME, organism-based; details: in vivo; in short: as §2
[16] = tested on: Streptococcus pneumoniae; experiment: Antibacterial activity against penicillin-susceptible Streptococcus pneumoniae D39 after 18 to 24 hrs by CLSI broth microdilution method; type: functional
[17] = tested on: Escherichia coli; experiment: Antibacterial activity against Escherichia coli W3110 after 18 to 24 hrs by CLSI broth microdilution method; type: functional
[18] = Intrinsic clearance in Wistar Han rat hepatocytes measured per 10^6 cells; type: ADME, cell-based, Hepatocyte; details: read-out: CLH
[19] = tested on: Staphylococcus aureus; experiment: Antibacterial activity against methicillin-susceptible Staphylococcus aureus after 18 to 24 hrs by CLSI broth microdilution method; type: functional
[20] = Oral bioavailability in Beagle dog at 10 mg/kg; type: ADME, organism-based, Canis lupus familiaris; details: in vivo; in short: as §1
[21] = Octanol-phosphate buffer partition coefficient, log D of the compound at pH 7.4 by shake flask method; type: physicochemical
In short: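 Shake-flask partition between n-octanol and 10 mM phosphate buffer at pH 7.4. Shaken 1 h at 1200 rpm to reach equilibrium. Phases analysed by LC/UV, with MS for mass confirmation.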

[22] = biological target: T1, Voltage-gated inwardly rectifying potassium channel KCNH2; experiment: Inhibition of human ERG by Ionworks assay
[23] = Fraction unbound in human plasma at 10 uM by equilibrium dialysis method; type: ADME, cell-free
In short: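 Equilibrium dialysis. Compound at 10 μM in the plasma (donor) chamber against phosphate buffer, rotated at 37 °C for 16 h. Drug in the plasma and buffer samples quantified by LC-MS/MS after methanol protein precipitation with internal standard. Standard curve 10 nM to 10 μM.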

T1 sequence (Q12809 whole entry): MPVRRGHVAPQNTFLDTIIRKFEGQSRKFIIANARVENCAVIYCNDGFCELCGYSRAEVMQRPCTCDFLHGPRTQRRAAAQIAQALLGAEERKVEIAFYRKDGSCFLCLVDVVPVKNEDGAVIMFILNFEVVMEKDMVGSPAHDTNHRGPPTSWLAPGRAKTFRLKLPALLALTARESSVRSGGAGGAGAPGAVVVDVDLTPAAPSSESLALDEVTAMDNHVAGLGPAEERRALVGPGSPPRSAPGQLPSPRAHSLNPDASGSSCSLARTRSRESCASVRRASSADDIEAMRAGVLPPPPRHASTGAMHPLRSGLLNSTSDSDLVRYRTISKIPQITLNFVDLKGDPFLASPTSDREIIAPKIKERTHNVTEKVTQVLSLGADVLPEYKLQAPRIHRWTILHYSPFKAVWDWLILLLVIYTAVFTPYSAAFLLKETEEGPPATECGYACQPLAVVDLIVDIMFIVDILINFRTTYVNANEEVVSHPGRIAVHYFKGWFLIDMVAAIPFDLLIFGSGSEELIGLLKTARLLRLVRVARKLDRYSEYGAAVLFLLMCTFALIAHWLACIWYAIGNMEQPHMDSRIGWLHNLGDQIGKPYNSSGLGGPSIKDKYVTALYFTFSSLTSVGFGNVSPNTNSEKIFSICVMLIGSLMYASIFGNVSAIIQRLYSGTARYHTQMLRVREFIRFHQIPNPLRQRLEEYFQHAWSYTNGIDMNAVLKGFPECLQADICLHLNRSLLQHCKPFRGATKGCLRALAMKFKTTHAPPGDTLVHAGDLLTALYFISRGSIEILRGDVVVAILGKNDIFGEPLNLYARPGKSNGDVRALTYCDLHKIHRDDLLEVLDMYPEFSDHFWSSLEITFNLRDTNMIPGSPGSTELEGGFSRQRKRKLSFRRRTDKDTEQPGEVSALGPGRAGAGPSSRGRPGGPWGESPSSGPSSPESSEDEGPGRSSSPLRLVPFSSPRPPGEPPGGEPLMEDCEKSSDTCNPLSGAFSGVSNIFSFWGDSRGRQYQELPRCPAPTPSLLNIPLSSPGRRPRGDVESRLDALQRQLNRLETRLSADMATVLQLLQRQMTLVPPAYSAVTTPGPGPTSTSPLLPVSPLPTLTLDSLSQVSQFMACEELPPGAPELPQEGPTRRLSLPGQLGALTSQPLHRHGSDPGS

| SMILES | AUC [2] [ng·h/mL] | clearance [3] [mL/min/kg] | MIC [5] [µg/mL] | pKa [7] | IC50 [8] [µM] | AUC [9] [ng·h/mL] | Vd [11] [L/kg] | hepatocyte CLint [12] [µL/min/1e6 cells] | Vd [14] [L/kg] | clearance [15] [mL/min/kg] | MIC [16] [µg/mL] | MIC [17] [µg/mL] | hepatocyte CLint [18] [µL/min/1e6 cells] | MIC [19] [µg/mL] | logD [21] | fraction unbound at 10 µM [23] | also measured |
| --- | --- | --- | --- | --- | --- | --- | --- | --- | --- | --- | --- | --- | --- | --- | --- | --- | --- |
| N#Cc1ccc2ccc(=O)n(CCN3CCC(NCc4cc5c(cn4)OCCO5)CC3)c2c1 | 2600 | 18 | > 8 | 8.27 | 0.0032 | 370 | 8 | 1.8 | 21 | 127 | 0.08 (≈ 0.18 µM) | 0.5 (≈ 1.12 µM) | 42 | 0.03 (≈ 0.0673 µM) | 0.68 | 0.28 | Activity [1]: > 10%; IC50 [4]: 39 µM; bioavailability [6]: 31%; half-life [10]: 8.4 h; half-life [13]: 3 h; bioavailability [20]: 72%; IC50 [22]: 44 µM |
| COc1ccc2ncc(=O)n(CCN3CCC(NCc4ccc5c(n4)NC(=O)CO5)CC3)c2c1 | 6800 | 8.5 | 1 (≈ 2.15 µM) | 8.42 | 0.0022 | 190 | 2 | < 1 | 23 | 252 | 0.08 (≈ 0.172 µM) | 0.13 (≈ 0.28 µM) | 26 | 0.03 (≈ 0.0646 µM) | 0.6 | 0.26 |  |
